Assay results from different studies.
Protocols differ between the studies behind these lines. Values after ≈ are worked out from the molar mass of the structure shown.
Organism: Nakaseomyces glabratus

For `OC(CN1CCOCC1)(Cn1cncn1)c1ccc(F)cc1F` (stereo not shown), the MIC was 31.3 µg/mL (≈ 96.5 µM) (microbial growth; broth dilution; ATCC2001; 48 h).
For `C[C@@H]1[C@H](O)[C@@H](C)/C=C/C=C/C=C/C=C/C=C/C=C/C=C/[C@H](O[C@@H]2O[C@H](C)[C@@H](O)[C@H](N)[C@@H]2O)C[C@@H]2O[C@](O)(C[C@@H](O)C[C@@H](O)[C@H](O)CC[C@@H](O)C[C@@H](O)CC(=O)O[C@H]1C)C[C@H](O)[C@H]2C(=O)O`, the IC50 was 390 nM (microbial growth; ATCC90030).
`CCOC(=O)c1nc2ccccc2c(=O)n1Cc1cn(-c2ccccc2Cl)nn1` has an IC50 of 183 µg/mL (microbial growth; broth dilution; ATCC90030; 24 h).
With `CCCCOc1c(OC)cc(NC(C)CCCN)c2nc(C(C)(C)C)cc(C)c12` (stereo not shown) the MIC was > 20 µg/mL (microbial growth; broth dilution; ATCC90030).
The MIC of `CCCCCCCCCCCN1CCN(CC(O)(Cn2cncn2)c2ccc(F)cc2F)CC1` (stereo not shown) is reported as 3.9 µg/mL (≈ 8.17 µM) (microbial growth; broth dilution; ATCC2001; 48 h).
The IC50 of `COc1ccc(-n2cc(Cn3c(C(=O)O)nc4ccccc4c3=O)nn2)cc1` is reported as 718 µg/mL (microbial growth; broth dilution; ATCC90030; 24 h).
The MIC of `CCCCCCOc1c(OC)cc(NC(C)CCCN)c2nc(C(C)(C)C)ccc12` (stereo not shown) is reported as 20 µg/mL (≈ 48.1 µM) (microbial growth; broth dilution; ATCC90030).
The IC50 of `COc1cccc(-n2cc(Cn3c(C(=O)O)nc4ccccc4c3=O)nn2)c1` is reported as 453 µg/mL (microbial growth; broth dilution; ATCC90030; 24 h).
For `CCCCCCCCOc1c(OC)cc(NC(C)CCCNC(=O)C2CCCN2)c2nc(C(C)(C)C)ccc12` (stereo not shown), the MFC was 20 µg/mL (≈ 37 µM) (microbial killing; ATCC90030).
For `C[C@@H]1[C@H](O)[C@@H](C)/C=C/C=C/C=C/C=C/C=C/C=C/C=C/[C@H](O[C@@H]2O[C@H](C)[C@@H](O)[C@H](N)[C@@H]2O)C[C@@H]2O[C@](O)(C[C@@H](O)C[C@@H](O)[C@H](O)CC[C@@H](O)C[C@@H](O)CC(=O)O[C@H]1C)C[C@H](O)[C@H]2C(=O)O`, the MFC was 0.63 µg/mL (≈ 0.682 µM) (microbial killing; ATCC90030).
